# Reference: ChEMBL document CHEMBL1155063 (Bioorg Med Chem, 2008)
# Tests used:
# [1] = test system: HCT-15; test: Growth percent of human HCT15 cells at 10 uM after 48 hrs by MTT assay; conditions: HCT-15, 48 h
# [2] = test system: COLO 205; test: Cytotoxicity against human COLO205 cells at 10 uM after 48 hrs by MTT assay; format: functional; conditions: COLO 205, 48 h, values are per cent of control
# In short: (§1)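 Single-dose screen on the NCI 60-cell-line panel, run to the Developmental Therapeutics Program protocol (one-dose mean graph). Each value is the growth percentage of treated cells against untreated control cells.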
# [3] = Cytotoxicity against human H1299 cells at 10 uM after 48 hrs by MTT assay realtive to control; format: functional; conditions: NCI-H1299, 48 h
# In short: (§2)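 H1299 non-small-cell lung cells were kept in RPMI 1640 with 10% FBS and penicillin/streptomycin at 37 °C under 5% CO2. About 2 × 10^3 cells per well were pre-incubated for 24 h. Compound was added from freshly made DMSO solution diluted in complete medium and left for 48 h. MTT was then added for 4 h at 37 °C, followed by 20% SDS/50% DMF lysis buffer for 16 h at 37 °C, and absorbance read at 550 nm.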
# [4] = test system: SF-539; test: Cytotoxicity against human SF539 cells at 10 uM after 48 hrs by MTT assay; format: functional; conditions: SF-539, 48 h, values are per cent of control
# In short: as §1
# [5] = test system: NCI-H23; test: Cytotoxicity against human NCI-H23 cells at 10 uM after 48 hrs by MTT assay; format: functional; conditions: NCI-H23, 48 h
# In short: as §1
# [6] = test system: Malme-3M; test: Cytotoxicity against human MALME3M cells at 10 uM after 48 hrs by MTT assay; format: functional; conditions: values are per cent of control
# In short: as §1
# [7] = test system: K562; test: Cytotoxicity against human K562 cells at 10 uM after 48 hrs by MTT assay; format: functional; conditions: K562, 48 h
# In short: as §1
# [8] = test system: SR; test: Cytotoxicity against human SR cells at 10 uM after 48 hrs by MTT assay; format: functional
# In short: (§3)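 Single-dose screen in the NCI 60-cell-line panel, run according to the Developmental Therapeutics Program protocol (one-dose mean graph). The result is the growth percentage of treated cells relative to untreated control cells.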
# [9] = test system: RPMI-8226; test: Cytotoxicity against human RPMI-8226 cells at 10 uM after 48 hrs by MTT assay; format: functional; conditions: RPMI-8226, 48 h
# In short: as §1
# [10] = test system: MCF7; test: Cytotoxicity against human MCF7 cells at 10 uM after 48 hrs by MTT assay; format: functional; conditions: MCF7, 48 h, values are per cent of control
# In short: as §1
# [11] = test system: NCI-H226; test: Cytotoxicity against human NCI-H226 cells at 10 uM after 48 hrs by MTT assay; format: functional; conditions: NCI-H226, 48 h
# In short: as §1
# [12] = Cytotoxicity against human H1299 cells at 100 uM after 48 hrs by MTT assay realtive to control; format: functional; conditions: NCI-H1299, 48 h
# In short: as §2
# [13] = test system: SK-MEL-2; test: Cytotoxicity against human SK-MEL-2 cells at 10 uM after 48 hrs by MTT assay; format: functional; conditions: SK-MEL-2, 48 h, values are per cent of control
# In short: as §1
# [14] = test system: HCT-116; test: Growth percent of human HCT116 cells at 10 uM after 48 hrs by MTT assay; conditions: HCT-116, 48 h
# [15] = molecular target: T1, Telomerase reverse transcriptase (Homo sapiens, UniProt O14746); test: Effect on human TERT expressed in H1299 cells at 100 uM after 24 hrs by SEAP assay relative to control
# [16] = test system: ACHN; test: Cytotoxicity against human ACHN cells at 10 uM after 48 hrs by MTT assay; format: functional
# In short: as §1
# [17] = Cytotoxicity against human TERT immortalized BJ1 cells at 100 uM after 48 hrs by MTT assay relative to control; format: cell-based, BJ
# In short: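 hTERT-immortalized BJ1 fibroblasts were grown in DMEM with 10% FCS, 1 mM pyruvate and 4 mM […]. Cells (about 2 × 10^3 per well) were seeded and held 24 h at 37 °C. Compounds were freshly dissolved in DMSO, diluted into medium and left on the cells 48 h. MTT was added for 4 h, then SDS/DMF lysis buffer for 16 h. Absorbance was read at 550 nm and expressed relative to untreated cells (100%).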
# [18] = test system: SK-MEL-5; test: Cytotoxicity against human SK-MEL-5 cells at 10 uM after 48 hrs by MTT assay; format: functional; conditions: SK-MEL-5, 48 h, values are per cent of control
# In short: as §1
# [19] = test system: HCC 2998; test: Growth percent of human HCC2998 cells at 10 uM after 48 hrs by MTT assay; conditions: HCC 2998, 48 h
# [20] = test system: SK-OV-3; test: Cytotoxicity against human SKOV3 cells at 10 uM after 48 hrs by MTT assay; format: functional; conditions: SK-OV-3, 48 h
# In short: as §1
# [21] = test system: U-251; test: Cytotoxicity against human U251 cells at 10 uM after 48 hrs by MTT assay; format: functional; conditions: U-251, 48 h, values are per cent of control
# In short: as §3
# [22] = test system: HCT-29; test: Growth percent of human HCT29 cells at 10 uM after 48 hrs by MTT assay; conditions: HCT-29, 48 h
# [23] = test system: SF-268; test: Cytotoxicity against human SF268 cells at 10 uM after 48 hrs by MTT assay; format: functional; conditions: SF-268, 48 h, values are per cent of control
# In short: as §1
# [24] = test system: OVCAR-4; test: Cytotoxicity against human OVCAR4 cells at 10 uM after 48 hrs by MTT assay; format: functional; conditions: OVCAR-4, 48 h
# In short: as §1
# [25] = test system: SNB-19; test: Cytotoxicity against human SNB19 cells at 10 uM after 48 hrs by MTT assay; format: functional; conditions: SNB-19, 48 h, values are per cent of control
# In short: as §1
# [26] = molecular target: T1, Telomerase reverse transcriptase; test: Effect on human TERT expressed in H1299 cells at 10 uM after 24 hrs by SEAP assay relative to control
# [27] = test system: TK-10; test: Cytotoxicity against human TK10 cells at 10 uM after 48 hrs by MTT assay; format: functional; conditions: TK-10, 48 h, values are per cent of control
# In short: as §3
# [28] = test system: BT-549; test: Cytotoxicity against human BT549 cells at 10 uM after 48 hrs by MTT assay; format: functional; conditions: BT-549, 48 h
# In short: as §1
# [29] = test system: SN12C; test: Cytotoxicity against human SN12C cells at 10 uM after 48 hrs by MTT assay; format: functional
# In short: as §1
# [30] = test system: LOX IMVI; test: Cytotoxicity against human LOXIMVI cells at 10 uM after 48 hrs by MTT assay; format: functional; conditions: values are per cent of control
# In short: as §1
# [31] = molecular target: T1, Telomerase reverse transcriptase; test: Effect on human TERT expressed in BJ1 cells at 1 uM after 24 hrs by SEAP assay realtive to control; conditions: BJ
# [32] = test system: OVCAR-3; test: Cytotoxicity against human OVCAR-3 cells at 10 uM after 48 hrs by MTT assay; format: functional; conditions: OVCAR-3, 48 h
# In short: as §1
# [33] = test system: OVCAR-8; test: Cytotoxicity against human OVCAR8 cells at 10 uM after 48 hrs by MTT assay; format: functional; conditions: OVCAR-8, 48 h
# In short: as §1
# [34] = test system: KM12; test: Cytotoxicity against human KM12 cells at 10 uM after 48 hrs by MTT assay; format: functional; conditions: KM12, 48 h; for growth, % of control at 10 µM: values are per cent of control
# In short: as §1
# T1 sequence (O14746 whole entry): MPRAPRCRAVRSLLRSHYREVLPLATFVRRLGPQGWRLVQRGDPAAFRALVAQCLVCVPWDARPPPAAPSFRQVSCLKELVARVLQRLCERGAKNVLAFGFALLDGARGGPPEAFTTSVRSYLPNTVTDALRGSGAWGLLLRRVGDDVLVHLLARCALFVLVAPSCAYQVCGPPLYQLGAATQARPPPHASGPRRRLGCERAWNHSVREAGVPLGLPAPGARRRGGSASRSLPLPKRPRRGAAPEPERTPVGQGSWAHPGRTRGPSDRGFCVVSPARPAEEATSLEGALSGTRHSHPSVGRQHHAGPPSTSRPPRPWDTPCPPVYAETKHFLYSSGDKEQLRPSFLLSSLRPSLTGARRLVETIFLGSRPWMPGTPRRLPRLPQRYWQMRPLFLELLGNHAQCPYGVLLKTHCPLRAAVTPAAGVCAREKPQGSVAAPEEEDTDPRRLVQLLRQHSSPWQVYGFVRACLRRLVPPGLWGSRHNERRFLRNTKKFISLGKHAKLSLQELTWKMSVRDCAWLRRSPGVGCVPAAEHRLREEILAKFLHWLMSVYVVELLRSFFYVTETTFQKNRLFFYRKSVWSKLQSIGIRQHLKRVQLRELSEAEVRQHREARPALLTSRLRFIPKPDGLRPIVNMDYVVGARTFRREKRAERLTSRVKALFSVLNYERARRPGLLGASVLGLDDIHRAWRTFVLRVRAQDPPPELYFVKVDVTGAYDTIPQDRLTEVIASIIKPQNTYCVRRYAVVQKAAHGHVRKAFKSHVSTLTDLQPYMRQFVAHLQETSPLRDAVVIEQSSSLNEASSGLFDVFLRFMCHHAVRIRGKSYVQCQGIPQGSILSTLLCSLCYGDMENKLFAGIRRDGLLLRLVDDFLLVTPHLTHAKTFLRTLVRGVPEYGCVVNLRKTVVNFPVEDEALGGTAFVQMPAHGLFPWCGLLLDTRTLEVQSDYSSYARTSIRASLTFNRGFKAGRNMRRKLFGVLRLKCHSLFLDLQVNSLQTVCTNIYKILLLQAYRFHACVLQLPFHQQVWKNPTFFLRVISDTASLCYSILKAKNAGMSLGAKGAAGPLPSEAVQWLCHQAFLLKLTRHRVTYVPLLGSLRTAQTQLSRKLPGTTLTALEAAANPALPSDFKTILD
residual activity [15] [%],Structure (SMILES),growth percent at 10 µM [1] [%],"growth, % of control at 10 µM [2] [%]",viability at 10 µM [3] [%],"growth, % of control at 10 µM [4] [%]",growth percent at 10 µM [5] [%],"growth, % of control at 10 µM [6] [%]",growth percent at 10 µM [7] [%],growth percent at 10 µM [8] [%],growth percent at 10 µM [9] [%],"growth, % of control at 10 µM [10] [%]",growth percent at 10 µM [11] [%],viability at 100 µM [12] [%],"growth, % of control at 10 µM [13] [%]",growth percent at 10 µM [14] [%],growth percent at 10 µM [16] [%],"viability at 48 h, 100 µM [17] [%]","growth, % of control at 10 µM [18] [%]",growth percent at 10 µM [20] [%],"growth, % of control at 10 µM [21] [%]",further results
21,CN(C)CC(=O)Nc1ccc2c(c1)C(=O)c1cc(NC(=O)CN(C)C)ccc1C2=O,16.3,-73.6,55,-3.72,51.8,96.2,34.9,-46.5,35,7.92,89.1,15,-30.4,19.1,66.4,39,82.6,70.3,16.1,"growth percent at 10 µM [19]: -74%; growth percent at 10 µM [22]: 11.7%; growth, % of control at 10 µM [23]: 64.9%; growth percent at 10 µM [24]: 45.7%; growth, % of control at 10 µM [25]: 79.6%; residual activity [26]: 40%; growth, % of control at 10 µM [27]: 73.5%; growth percent at 10 µM [28]: 85.4%; growth percent at 10 µM [29]: 28%; growth, % of control at 10 µM [30]: -52.3%; residual activity [31]: 96%; growth percent at 10 µM [32]: 43.6%; growth percent at 10 µM [33]: 32.3%; growth, % of control at 10 µM [34]: 67%"
81,O=C1c2ccc(NC(=O)C3CC3)cc2C(=O)c2cc(NC(=O)C3CC3)ccc21,86.3,91.9,36,93.2,95.8,91.8,91.6,1.69,88.4,77.4,101,43,16.9,87.1,86.7,47,75.7,93.2,72.6,"growth percent at 10 µM [19]: 132%; growth percent at 10 µM [22]: 106%; growth, % of control at 10 µM [23]: 95.1%; growth percent at 10 µM [24]: 97.5%; growth, % of control at 10 µM [25]: 98.8%; residual activity [26]: 81%; growth, % of control at 10 µM [27]: 136%; growth percent at 10 µM [28]: 92.5%; growth percent at 10 µM [29]: 82.9%; growth, % of control at 10 µM [30]: 90.3%; growth percent at 10 µM [32]: 103%; growth percent at 10 µM [33]: 94.3%; growth percent at 10 µM [34]: 92.7%"
26,CCN(CC)CCC(=O)Nc1ccc2c(c1)C(=O)c1cc(NC(=O)CCN(CC)CC)ccc1C2=O,17.4,-49.7,41,37.1,30.3,62.4,8.1,-0.39,-29,9.34,49.9,1,-60.4,-32.5,11.1,36,82.8,44,21.6,"growth percent at 10 µM [22]: 3.3%; growth, % of control at 10 µM [23]: 35.2%; growth percent at 10 µM [24]: 24.9%; growth, % of control at 10 µM [25]: 75.8%; residual activity [26]: 35%; growth, % of control at 10 µM [27]: 17.2%; growth percent at 10 µM [28]: 57%; growth percent at 10 µM [29]: 8.63%; growth, % of control at 10 µM [30]: 3.39%; residual activity [31]: 84%; growth percent at 10 µM [32]: 10.4%; growth percent at 10 µM [33]: 4.3%; growth, % of control at 10 µM [34]: 21.8%"
